ChEMBL document CHEMBL4043109, “Dual inhibitors of the human blood-brain barrier drug efflux transporters P-glycoprotein and ABCG2 based on the antiviral azidothymidine” (Bioorg Med Chem, 2017)
One block for each compound: values may come before it. Calls of active or inactive are those of the source. The rule behind the calls is not given here.

How the values were obtained:
[1] = Inhibition of P-gp in human MCF7/DX1 cells assessed as increase in calcein-AM accumulation incubated for 10 mins by flow cytometry; type: cell-based; conditions: MCF7/DX1, 10 min
Outline: (§1)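 MCF-7/DX1 cells (125,000, in suspension) were incubated at 37 °C for 10 min in BME containing 0.5 μM calcein-AM (final) plus increasing compound concentrations, with DMSO held at 5%. GF120918 1 μM served as positive control. IC50 was taken from mean fluorescence; triplicate.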

[2] = molecular target: T1, Broad substrate specificity ATP-binding cassette transporter ABCG2 (Homo sapiens, UniProt Q9UNQ0); experiment: Inhibition of ABCG2 in human MCF7/FLV1000 cells assessed as increase in mitoxantrone accumulation incubated for 30 mins by flow cytometry
T1 sequence (Q9UNQ0 whole entry): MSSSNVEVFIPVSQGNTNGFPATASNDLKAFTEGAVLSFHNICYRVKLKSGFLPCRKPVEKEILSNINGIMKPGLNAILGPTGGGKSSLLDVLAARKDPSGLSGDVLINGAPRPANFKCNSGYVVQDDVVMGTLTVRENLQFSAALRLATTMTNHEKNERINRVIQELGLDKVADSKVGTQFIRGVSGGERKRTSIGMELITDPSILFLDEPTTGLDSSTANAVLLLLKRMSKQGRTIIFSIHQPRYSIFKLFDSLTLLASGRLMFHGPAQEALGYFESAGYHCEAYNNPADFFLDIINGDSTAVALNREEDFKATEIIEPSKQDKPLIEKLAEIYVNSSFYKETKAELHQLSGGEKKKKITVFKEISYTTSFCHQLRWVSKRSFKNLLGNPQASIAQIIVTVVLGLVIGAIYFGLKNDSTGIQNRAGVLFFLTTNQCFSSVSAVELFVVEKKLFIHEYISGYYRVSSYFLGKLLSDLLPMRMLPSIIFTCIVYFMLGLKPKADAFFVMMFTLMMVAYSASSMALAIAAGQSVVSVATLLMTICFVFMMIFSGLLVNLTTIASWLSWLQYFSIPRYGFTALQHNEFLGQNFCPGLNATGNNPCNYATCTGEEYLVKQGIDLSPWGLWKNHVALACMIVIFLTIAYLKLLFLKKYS

Homo sapiens [3] = organism: Homo sapiens; experiment: Inhibition of P-gp in human MCF7/DX1 cells assessed as increase in calcein-AM accumulation at 500 uM incubated for 10 mins by flow cytometry; type: cell-based; outline: as §1
[4] = molecular target: T1, Broad substrate specificity ATP-binding cassette transporter ABCG2; experiment: Inhibition of ABCG2 in human MCF7/FLV1000 cells assessed as increase in mitoxantrone accumulation at 400 uM incubated for 30 mins by flow cytometry; conditions: 0.5 h
Homo sapiens [5] = organism: Homo sapiens; experiment: Inhibition of P-gp in human MCF7/DX1 cells assessed as increase in calcein-AM accumulation at 400 uM incubated for 10 mins by flow cytometry; type: cell-based; outline: as §1
[6] = molecular target: T1, Broad substrate specificity ATP-binding cassette transporter ABCG2; experiment: Inhibition of ABCG2 in human MCF7/FLV1000 cells assessed as increase in mitoxantrone accumulation at 200 uM incubated for 30 mins by flow cytometry; conditions: 0.5 h
[7] = Cytotoxicity in human MCF-7 FLV1000 cells assessed as cell viability at […] uM incubated for 24 hrs by MTT assay; type: cell-based; conditions: read-out: Activity
[8] = Cytotoxicity in human MCF7/DX1 cells assessed as cell viability at 2 uM incubated for 24 hrs by MTT assay; type: cell-based; conditions: read-out: Activity
Outline: (§2)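 MTT viability assay on MCF-7/FLV1000 (ABCG2-overexpressing, grown with 1000 nM flavopiridol) and MCF-7/DX1 (P-gp-overexpressing, grown with 1 μM doxorubicin) cells. Cells were exposed for 24 h to increasing dimer concentrations. Viability is the absorbance of treated cells relative to untreated cells.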

[9] = Cytotoxicity in human MCF-7 FLV1000 cells assessed as cell viability at 40 uM incubated for 24 hrs by MTT assay; type: cell-based; conditions: read-out: Activity; outline: as §2
[10] = molecular target: ATP-dependent translocase ABCB1 (Homo sapiens, UniProt P08183); experiment: Inhibition of human MDR1 expressed in Sf9 cell membranes assessed as reduction in [125I]-IAAP binding incubated for 20 mins under UV light irradiation and measured after 30 mins by densitometry based photo-affinity labeling assay
Sequence of ATP-dependent translocase ABCB1 (P08183 whole entry): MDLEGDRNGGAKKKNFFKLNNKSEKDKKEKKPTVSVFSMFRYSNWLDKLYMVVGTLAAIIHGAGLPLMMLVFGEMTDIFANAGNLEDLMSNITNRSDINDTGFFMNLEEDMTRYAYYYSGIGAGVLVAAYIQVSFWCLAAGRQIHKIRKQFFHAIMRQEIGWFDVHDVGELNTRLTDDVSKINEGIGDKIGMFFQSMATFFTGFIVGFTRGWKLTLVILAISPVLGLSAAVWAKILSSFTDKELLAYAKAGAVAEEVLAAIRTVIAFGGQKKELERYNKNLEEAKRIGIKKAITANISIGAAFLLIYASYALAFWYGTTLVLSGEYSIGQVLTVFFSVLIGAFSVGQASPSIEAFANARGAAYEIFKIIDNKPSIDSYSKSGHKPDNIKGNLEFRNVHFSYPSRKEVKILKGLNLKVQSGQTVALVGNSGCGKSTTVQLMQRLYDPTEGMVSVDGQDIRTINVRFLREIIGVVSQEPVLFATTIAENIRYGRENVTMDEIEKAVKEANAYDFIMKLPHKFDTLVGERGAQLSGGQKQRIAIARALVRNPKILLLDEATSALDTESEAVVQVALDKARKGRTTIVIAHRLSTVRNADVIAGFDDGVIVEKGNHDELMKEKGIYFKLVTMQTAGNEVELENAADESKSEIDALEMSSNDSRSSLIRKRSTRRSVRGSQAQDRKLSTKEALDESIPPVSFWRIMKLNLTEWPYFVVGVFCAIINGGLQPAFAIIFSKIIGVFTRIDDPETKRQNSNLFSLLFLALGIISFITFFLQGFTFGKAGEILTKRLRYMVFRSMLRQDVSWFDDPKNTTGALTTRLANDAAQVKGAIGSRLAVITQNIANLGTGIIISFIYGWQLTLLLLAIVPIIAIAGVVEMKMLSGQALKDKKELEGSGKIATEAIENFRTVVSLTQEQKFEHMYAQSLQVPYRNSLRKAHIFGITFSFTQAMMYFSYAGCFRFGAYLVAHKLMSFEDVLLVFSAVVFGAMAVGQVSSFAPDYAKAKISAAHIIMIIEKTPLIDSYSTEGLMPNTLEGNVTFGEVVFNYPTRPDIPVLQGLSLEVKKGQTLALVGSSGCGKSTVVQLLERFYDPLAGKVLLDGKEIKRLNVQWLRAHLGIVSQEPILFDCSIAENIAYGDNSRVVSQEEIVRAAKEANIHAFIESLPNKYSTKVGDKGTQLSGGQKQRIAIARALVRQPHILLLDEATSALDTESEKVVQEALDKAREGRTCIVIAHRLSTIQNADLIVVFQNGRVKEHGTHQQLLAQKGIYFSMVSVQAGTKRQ
Outline: (§3)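 Crude Sf9 membranes, from baculovirus infection expressing P-gp (25 µg) or ABCG2 (40 µg), were preincubated 10 min at room temperature in the dark. Buffer was 50 mM Tris pH 7.5 with 1% aprotinin, 1 mM DTT and 2 mM AEBSF. Additions were compound (in DMSO) and [125I]-IAAP, ~2200 Ci/mmol. Controls were 2.5% DMSO and GF120918 (10 µM for P-gp, 20 µM for ABCG2). Samples were UV-irradiated at 365 nm for 20 min on ice, then held 30 min in Laemmli buffer. Bands were resolved on 7.5% SDS-PAGE, autoradiographed and quantified as % of DMSO control to give IC50.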

[11] = molecular target: T1, Broad substrate specificity ATP-binding cassette transporter ABCG2; experiment: Inhibition of human ABCG2 expressed in Sf9 cell membranes assessed as reduction in [125I]-IAAP binding incubated for 20 mins under UV light irradiation and measured after 30 mins by densitometry based photo-affinity labeling assay; outline: as §3
[12] = Cytotoxicity in human MCF7/DX1 cells assessed as cell viability at 2.3 uM incubated for 24 hrs by MTT assay; type: cell-based; conditions: read-out: Activity; outline: as §2

Compound: Cc1cn([C@H]2C[C@H](N=[N+]=[N-])[C@@H](CO)O2)c(=O)[nH]c1=O [ZIDOVUDINE]
inhibition (Homo sapiens [3]): inactive | inhibition (INH) [4]: Not Active

Compound: Cc1cn([C@H]2C[C@H](N=[N+]=[N-])[C@@H](COC(=O)CCC(=O)OC[C@H]3O[C@@H](n4cc(C)c(=O)[nH]c4=O)C[C@@H]3N=[N+]=[N-])O2)c(=O)[nH]c1=O
inhibition (Homo sapiens [5]): inactive | inhibition (INH) [6]: Not Active

Compound: Cc1cn([C@H]2C[C@H](N=[N+]=[N-])[C@@H](COC(=O)CCCCCCCCCCCCC(=O)OC[C@H]3O[C@@H](n4cc(C)c(=O)[nH]c4=O)C[C@@H]3N=[N+]=[N-])O2)c(=O)[nH]c1=O
IC50 [1]: 2 µM | viability at 24 h, 13.3 µM [7]: > 95% | viability at 24 h, 2 µM [8]: > 95% | viability at 24 h, 40 µM [9]: 60% | IC50 [2]: 13.3 µM

Further lines, with some results ahead:

IC50 [1]: 11.3 µM
Compound: Cc1cn([C@H]2C[C@H](N=[N+]=[N-])[C@@H](COC(=O)CCCCCCCCC(=O)OC[C@H]3O[C@@H](n4cc(C)c(=O)[nH]c4=O)C[C@@H]3N=[N+]=[N-])O2)c(=O)[nH]c1=O
IC50 [2]: 28.2 µM

IC50 [1]: > 200 µM
Compound: Cc1cn([C@H]2C[C@H](N=[N+]=[N-])[C@@H](COC(=O)CCCCCC(=O)OC[C@H]3O[C@@H](n4cc(C)c(=O)[nH]c4=O)C[C@@H]3N=[N+]=[N-])O2)c(=O)[nH]c1=O
inhibition (INH) [6]: Not Active

IC50 [1]: 2.3 µM | IC50 [10]: 9.3 µM | inhibition (INH) ([10]; human, 20 min): Dose-dependent effect | IC50 [11]: 4.3 µM | inhibition (INH) ([11]; human, 20 min): Dose-dependent effect
Compound: Cc1cn([C@H]2C[C@H](N=[N+]=[N-])[C@@H](COC(=O)CCCCCCCCCCC(=O)OC[C@H]3O[C@@H](n4cc(C)c(=O)[nH]c4=O)C[C@@H]3N=[N+]=[N-])O2)c(=O)[nH]c1=O
viability at 24 h, 2.3 µM [12]: > 95% | viability at 24 h, 11.5 µM [7]: > 95% | IC50 [2]: 11.5 µM
